# Laboratory results from article PMC7981784 (Journal of medicinal chemistry, 2020).
# Key:
# HL60 (No MLL fusion) = assay: Cell growth inhibition assay; format: cell-based, human; details: ratio of cell growth IC50 values
# SCID mice = assay: Tolerability studies in mice; format: in vivo
# How it was run: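 Female SCID mice, three per group, were dosed with test compound on days 1, 3 and 5 for one week. Mice were weighed and checked for clinical signs of toxicity. Weight loss greater than 10% was counted as toxic.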
# HOXA9 gene expression [1] = assay: Pharmacodynamics in MV4; format: in vivo, mice; details: for effect in suppressing expression of HOXA9 gene: single intravenous dose 10 mg/kg, 24 hr, MV4;11 tumors in mice
# How it was run: (§1)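 Mice bearing subcutaneous MV4;11 xenografts received a single IV dose of vehicle or test compound: 10 mg/kg with tumors taken at 24 h, or 25 mg/kg with tumors taken at 6, 24 and 48 h; 3 mice per time point. Tumors were snap-frozen in liquid N2 and powdered. Total RNA was reverse-transcribed and HOXA9 and MEIS1 quantified by TaqMan real-time PCR. Comparative Ct method, normalized to GAPDH, expressed relative to vehicle.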
# MEIS1 gene expression [2] = assay: Pharmacodynamics in MV4; format: in vivo, mice; details: single intravenous dose 25 mg/kg; 6, 24 and 48 h
# How it was run: as §1
# MV4;11 xenograft tumor = assay: In vivo antitumor efficacy in the MV4
# How it was run: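 Female C.B-17 SCID mice received 5 × 10^6 MV4;11 cells subcutaneously in the flank, in 1:1 PBS/Matrigel (final Matrigel 5 mg/mL). At tumor volumes of 60–140 mm3, mice were randomized into groups of 7. Test compound was given IV in 10% PEG 400:3% Cremophor EL:87% PBS at 10 or 25 mg/kg, every other day, 3 times per week, for 11 doses; controls got vehicle. Caliper volume = (A×B2)/2. Tumor volume and body weight were measured 2–3 times weekly during treatment and at least weekly afterwards.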
# MEIS1 gene expression [3] = details: single dose 50 mg/kg intravenous; previous study; cited from earlier work
# HOXA9 gene expression [4] = details: single dose 50 mg/kg intravenous; previous study; cited from earlier work
# [5] = 25 mg/kg every other day (three times a week) for one week
# [6] = intravenous 10 mg/kg every other day (three times a week) for one week
Compound,cellular selectivity for MV4;11 and MOLM-13 cell lines over HL-60 cell line (HL60 (No MLL fusion)) [times],animal weight loss (SCID mice; [5]) [%],tolerability (SCID mice; [6]),effect in suppressing expression of HOXA9 gene (HOXA9 gene expression [1]),cellular selectivity for MLL leukemia cells over HL-60 (non-MLL leukemia cells) (HL60 (No MLL fusion)) [fold],further results
"COC(=O)N[C@H]1CCC[C@@H]1[C@](CN(C)C)(c1cccc(F)c1)C1CCN(CC2CN(c3ccc(S(=O)(=O)C4CN(C(=O)/C=C/CN(C)C)C4)cc3)C2)CC1 [Compound 9, Methyl ((1S,2R)-2-((S)-2-(dimethylamino)-1-(1-((1-(4-((1-((E)-4-(dimethylamino)but-2-enoyl)azetidin-3-yl)sulfonyl)phenyl)azetidin-3-yl)methyl)piperidin-4-yl)-1-(3-fluorophenyl)ethyl)cyclopentyl)carbamate]",> 300,–,–,–,–,–
"COC(=O)N[C@H]1CCC[C@@H]1[C@](CN1CCC1)(c1cccc(F)c1)C1CCN(CC2CN(c3ccc(S(=O)(=O)C4CN(C(=O)/C=C/CN(C)C)C4)cc3)C2)CC1 [Compound 10, Methyl ((1S,2R)-2-((S)-2-(azetidin-1-yl)-1-(1-((1-(4-((1-((E)-4-(dimethylamino)but-2-enoyl)azetidin-3-yl)sulfonyl)phenyl)azetidin-3-yl)methyl)piperidin-4-yl)-1-(3-fluorophenyl)ethyl)cyclopentyl)carbamate]",> 300,> 10,well tolerated,significant but modest effect,–,–
"COC(=O)N[C@H]1CCC[C@@H]1[C@](CN1CCC1)(c1cccc(F)c1)C1CCN(CC2CN(c3ccc(S(=O)(=O)C4CN(C(=O)/C=C/CN5CCC5)C4)cc3)C2)CC1 [Compound 14, Methyl ((1S,2R)-2-((S)-2-(azetidin-1-yl)-1-(1-((1-(4-((1-((E)-4-(azetidin-1-yl)but-2-enoyl)azetidin-3-yl)sulfonyl)phenyl)azetidin-3-yl)methyl)piperidin-4-yl)-1-(3-fluorophenyl)ethyl)cyclopentyl)carbamate]",–,–,–,–,> 700,–
"COC(=O)N[C@H]1CCC[C@@H]1[C@](CN1CCC1)(c1cccc(F)c1)C1CCN(CC2CN(c3ccc(S(=O)(=O)C4CN(C(=O)/C=C/CN5CCCC5)C4)cc3)C2)CC1 [Compound 15, Methyl ((1S,2R)-2-((S)-2-(azetidin-1-yl)-1-(3-fluorophenyl)-1-(1-((1-(4-((1-((E)-4-(pyrrolidin-1-yl)but-2-enoyl)azetidin-3-yl)sulfonyl)phenyl)azetidin-3-yl)methyl)piperidin-4-yl)ethyl)cyclopentyl)carbamate]",–,> 10,well tolerated,significant but modest effect,> 200,–
"COC(=O)N[C@H]1CCC[C@@H]1[C@](CN1CCC1)(c1cccc(F)c1)C1CCN(CC2CN(c3ccc(S(=O)(=O)C4CN(C(=O)/C=C/CN5CCCCC5)C4)cc3)C2)CC1 [Compound 16, Methyl ((1S,2R)-2-((S)-2-(azetidin-1-yl)-1-(3-fluorophenyl)-1-(1-((1-(4-((1-((E)-4-(piperidin-1-yl)but-2-enoyl)azetidin-3-yl)sulfonyl)phenyl)azetidin-3-yl)methyl)piperidin-4-yl)ethyl)cyclopentyl)carbamate]",–,–,well tolerated,significant but modest effect,–,"tolerability (SCID mice; [5]): well tolerated; suppression of MEIS1 gene expression in tumor tissue (MEIS1 gene expression [2]): effectively suppresses; suppression of HOXA9 gene expression in tumor tissue (HOXA9 gene expression [1]; single intravenous dose 25 mg/kg, 6, 24 and 48 h): effectively suppresses; effect on tumor growth over vehicle control (MV4;11 xenograft tumor; 10 mg/kg IV every other day, 3 times per week, 11 doses): no effect on tumor growth; body weight change and drug-related toxicity (MV4;11 xenograft tumor; 10 or 25 mg/kg IV, during and after treatment): no significant weight change"
COC(=O)N[C@H]1CCC[C@@H]1[C@](C#N)(c1cccc(F)c1)C1CCN(CC2CN(c3ccc(S(=O)(=O)C4CN(C(=O)/C=C/CN(C)C)C4)cc3)C2)CC1 [Compound M-525],–,–,–,–,–,suppression of MEIS1 gene expression in MV4;11 xenograft tumor tissue (MEIS1 gene expression [3]): strong suppression; suppression of HOXA9 gene expression in MV4;11 xenograft tumor tissue (HOXA9 gene expression [4]): strong suppression
